Data published in ChEMBL document CHEMBL1127365, “Self-immolative prodrugs: candidates for antibody-directed enzyme prodrug therapy in conjunction with a nitroreductase enzyme” (J Med Chem, 1994).

Tests used:
V79 [1] = assay: (§1) Tested for the effect of enzyme activation on the cytotoxicity at 10 uM when incubated with chinese hamster V79 cells; type: functional; conditions: Cricetulus griseus, read-out: Survival
How it was run: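 Chinese hamster V79 cells (2 × 10^5/mL) in PBS were exposed to the test agent alone, without NADH or NR, for 2 h at 37 °C. Cells were then harvested and assayed for colony-forming ability, reported as % survival. The supernatant was checked by HPLC for remaining prodrug.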

V79 [2] = assay: (§2) Tested for the effect of enzyme activation on the cytotoxicity at 10 uM when incubated with chinese hamster V79 cells in presence of NADH; type: functional, Cricetulus griseus
How it was run: (§3)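 Chinese hamster V79 cells (2 × 10^5/mL) in PBS were exposed to the test agent plus NADH (500 μM), without enzyme, for 2 h at 37 °C. Cells were then harvested and assayed for colony-forming ability, reported as % survival. The supernatant was assayed by HPLC for remaining prodrug.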

V79 [3] = assay: as §2; type: functional; conditions: Cricetulus griseus, read-out: Survival; how it was run: as §3
V79 [4] = assay: as §1; type: functional, Cricetulus griseus
V79 [5] = assay: (§4) Tested for the effect of enzyme activation on the cytotoxicity at 10 uM when incubated with chinese hamster V79 cells in presence of NADH and nitroreductase enzyme.; type: functional, Cricetulus griseus
How it was run: as §3, with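 “with” for “plus”, “μM) and E. coli B nitroreductase (10 μg/mL)” for “μM), without enzyme,”, “prodrug, giving % prodrug reduction.” for “prodrug.”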

V79 [6] = assay: as §4; type: functional; conditions: Cricetulus griseus, read-out: Survival
How it was run: as §3, with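 “with” for “plus”, “μM) and E. coli B nitroreductase (10 μg/mL)” for “μM), without enzyme,”, “prodrug, giving % prodrug reduction.” for “prodrug.”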

V79 [7] = assay: (§5) Tested for the effect of enzyme activation on the cytotoxicity at 50 uM when incubated with chinese hamster V79 cells in presence of NADH; type: functional; conditions: Cricetulus griseus, read-out: Survival; how it was run: as §3
V79 [8] = assay: (§6) Tested for the effect of enzyme activation on the cytotoxicity at 50 uM when incubated with chinese hamster V79 cells; type: functional, Cricetulus griseus
V79 [9] = assay: (§7) Tested for the effect of enzyme activation on the cytotoxicity at 50 uM when incubated with chinese hamster V79 cells in presence of NADH and nitroreductase enzyme.; type: functional; conditions: Cricetulus griseus, read-out: Survival
How it was run: as §3, with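 “with” for “plus”, “μM) and E. coli B nitroreductase (10 μg/mL)” for “μM), without enzyme,”, “prodrug, giving % prodrug reduction.” for “prodrug.”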

V79 [10] = assay: as §5; type: functional, Cricetulus griseus; how it was run: as §3
V79 [11] = assay: as §7; type: functional, Cricetulus griseus
How it was run: as §3, with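 “with” for “plus”, “μM) and E. coli B nitroreductase (10 μg/mL)” for “μM), without enzyme,”, “prodrug, giving % prodrug reduction.” for “prodrug.”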

V79 [12] = assay: as §6; type: functional; conditions: Cricetulus griseus, read-out: Survival
Mus musculus [13] = assay: In vivo toxicity in mouse at dose 10 mg/kg when administered intraperitoneally on day 2; type: organism-based; design: dose 10 mg/kg, route intraperitoneal; conditions: ip
How it was run: (§8)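 Balb C mice (20-25 g), groups of 3, single ip injection in arachis oil; doses 1, 5, 10 or 100 mg/kg. Untreated and arachis-oil-only groups served as controls. Mice were fed rodent diet and water ad libitum. Body weight was recorded as % of day 0 on days 2, 3, 7 and 9, and deaths were noted.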

Mus musculus [14] = assay: In vivo toxicity in mouse at dose 10 mg/kg when administered intraperitoneally on day 3; type: organism-based; design: dose 10 mg/kg, route intraperitoneal; conditions: ip; how it was run: as §8
Mus musculus [15] = assay: In vivo toxicity in mouse at dose 10 mg/kg when administered intraperitoneally on day 9; type: organism-based; design: dose 10 mg/kg, route intraperitoneal; conditions: ip; how it was run: as §8
Mus musculus [16] = assay: In vivo toxicity in mouse at dose 1 mg/kg when administered intraperitoneally on day 7; type: organism-based; design: dose 1 mg/kg, route intraperitoneal; conditions: ip; how it was run: as §8
Mus musculus [17] = assay: In vivo toxicity in mouse at dose 100 mg/kg when administered intraperitoneally on day 7; type: organism-based; design: dose 100 mg/kg, route intraperitoneal; conditions: ip; how it was run: as §8
Mus musculus [18] = assay: In vivo toxicity in mouse at dose 1 mg/kg when administered intraperitoneally on day 3; type: organism-based; design: dose 1 mg/kg, route intraperitoneal; conditions: ip; how it was run: as §8
Mus musculus [19] = assay: In vivo toxicity in mouse at dose 100 mg/kg when administered intraperitoneally on day 2; type: organism-based; design: dose 100 mg/kg, route intraperitoneal; conditions: ip; how it was run: as §8
Mus musculus [20] = assay: In vivo toxicity in mouse at dose 1 mg/kg when administered intraperitoneally on day 9; type: organism-based; design: dose 1 mg/kg, route intraperitoneal; conditions: ip; how it was run: as §8
Mus musculus [21] = assay: In vivo toxicity in mouse at dose 100 mg/kg when administered intraperitoneally on day 3; type: organism-based; design: dose 100 mg/kg, route intraperitoneal; conditions: ip; how it was run: as §8
Mus musculus [22] = assay: In vivo toxicity in mouse at dose 100 mg/kg when administered intraperitoneally on day 9; type: organism-based; design: dose 100 mg/kg, route intraperitoneal; conditions: ip; how it was run: as §8
Mus musculus [23] = assay: In vivo toxicity in mouse at dose 10 mg/kg when administered intraperitoneally on day 7; type: organism-based; design: dose 10 mg/kg, route intraperitoneal; conditions: ip; how it was run: as §8
Mus musculus [24] = assay: In vivo toxicity in mouse at dose 1 mg/kg when administered intraperitoneally on day 2; type: organism-based; design: dose 1 mg/kg, route intraperitoneal; conditions: ip; how it was run: as §8
V79 [25] = assay: (§9) Tested for the effect of enzyme activation on the cytotoxicity at 1 uM when incubated with chinese hamster V79 cells; type: functional, Cricetulus griseus
V79 [26] = assay: (§10) Tested for the effect of enzyme activation on the cytotoxicity at 1 uM when incubated with chinese hamster V79 cells in presence of NADH and nitroreductase enzyme.; type: functional, Cricetulus griseus
How it was run: as §3, with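 “with” for “plus”, “μM) and E. coli B nitroreductase (10 μg/mL)” for “μM), without enzyme,”, “prodrug, giving % prodrug reduction.” for “prodrug.”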

V79 [27] = assay: (§11) Tested for the effect of enzyme activation on the cytotoxicity at 1 uM when incubated with chinese hamster V79 cells in presence of NADH; type: functional, Cricetulus griseus; how it was run: as §3
V79 [28] = assay: as §9; type: functional; conditions: Cricetulus griseus, read-out: Survival
V79 [29] = assay: as §10; type: functional; conditions: Cricetulus griseus, read-out: Survival
How it was run: as §3, with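 “with” for “plus”, “μM) and E. coli B nitroreductase (10 μg/mL)” for “μM), without enzyme,”, “prodrug, giving % prodrug reduction.” for “prodrug.”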

V79 [30] = assay: as §11; type: functional; conditions: Cricetulus griseus, read-out: Survival; how it was run: as §3
V79 [31] = assay: as §11; type: functional, Cricetulus griseus; remark: listed apart in the source
Mus musculus [32] = assay: Tested in vivo toxicity in mouse at dose 1 mg/kg when administered intraperitoneally on day 7; type: organism-based; design: dose 1 mg/kg, route intraperitoneal; conditions: ip
How it was run: (§12)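 Balb C mice (20-25 g), groups of 3, fed rodent diet and water ad libitum. Single ip injection in arachis oil at 1, 5, 10 or 100 mg/kg. Untreated and arachis-oil-only groups served as controls. Body weight recorded as % of day 0 on days 2, 3, 7 and 9.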

Mus musculus [33] = assay: Tested in vivo toxicity in mouse at dose 1 mg/kg when administered intraperitoneally on day 2; type: organism-based; design: dose 1 mg/kg, route intraperitoneal; conditions: ip; how it was run: as §12
Mus musculus [34] = assay: Tested in vivo toxicity in mouse at dose 1 mg/kg when administered intraperitoneally on day 9; type: organism-based; design: dose 1 mg/kg, route intraperitoneal; conditions: ip; how it was run: as §12
Mus musculus [35] = assay: Tested in vivo toxicity in mouse at dose 1 mg/kg when administered intraperitoneally on day 3; type: organism-based; design: dose 1 mg/kg, route intraperitoneal; conditions: ip; how it was run: as §12

O=C(OCc1ccc([N+](=O)[O-])cc1)Oc1ccc(N(CCCl)CCCl)cc1
viability at 10 µM (V79 [1]): 56.4%
Prodrug reduction (V79 [2]): 0%
viability at 10 µM (V79 [3]): 45.8%
Prodrug reduction (V79 [4]): 0%
Prodrug reduction (V79 [5]): 86%
viability at 10 µM (V79 [6]): 43.3%

O=C(Nc1ccc(N(CCCl)CCCl)cc1)OCc1ccc([N+](=O)[O-])cc1
viability at 50 µM (V79 [7]): 34.1%
Prodrug reduction (V79 [8]): 0%
viability at 50 µM (V79 [9]): < 0.001%
Prodrug reduction (V79 [10]): 0%
Prodrug reduction (V79 [11]): 30%
viability at 50 µM (V79 [12]): 27.1%

Cc1c2oc3c(C)ccc(C(=O)N[C@@H]4C(=O)N[C@H](C(C)C)C(=O)N5CCC[C@H]5C(=O)N(C)CC(=O)N(C)[C@@H](C(C)C)C(=O)O[C@@H]4C)c3nc-2c(C(=O)N[C@@H]2C(=O)N[C@H](C(C)C)C(=O)N3CCC[C@H]3C(=O)N(C)CC(=O)N(C)[C@@H](C(C)C)C(=O)O[C@@H]2C)c(NC(=O)OCc2ccc([N+](=O)[O-])cc2)c1=O [listing 1 of 2 here]
Weight (Mus musculus [13]): 109%
Weight (Mus musculus [14]): 105%
Weight (Mus musculus [15]): 110%
Weight (Mus musculus [16]): 101%
Weight (Mus musculus [17]): 95%
Weight (Mus musculus [18]): 101%
Weight (Mus musculus [19]): 96.4%
Weight (Mus musculus [20]): 103%
Weight (Mus musculus [21]): 95.6%
Weight (Mus musculus [22]): 96%
Weight (Mus musculus [23]): 108%
Weight (Mus musculus [24]): 102%

Cc1c2oc3c(C)ccc(C(=O)N[C@@H]4C(=O)N[C@H](C(C)C)C(=O)N5CCC[C@H]5C(=O)N(C)CC(=O)N(C)[C@@H](C(C)C)C(=O)O[C@@H]4C)c3nc-2c(C(=O)N[C@@H]2C(=O)N[C@H](C(C)C)C(=O)N3CCC[C@H]3C(=O)N(C)CC(=O)N(C)[C@@H](C(C)C)C(=O)O[C@@H]2C)c(NC(=O)OCc2ccc([N+](=O)[O-])cc2)c1=O [listing 2 of 2 here]
viability at 10 µM (V79 [1]): 39.3%
Prodrug reduction (V79 [25]): 0%
Prodrug reduction (V79 [2]): 0%
Prodrug reduction (V79 [26]): 90.5%
viability at 10 µM (V79 [3]): 44.6%
Prodrug reduction (V79 [27]): 0%
Prodrug reduction (V79 [4]): 0%
Prodrug reduction (V79 [5]): 93%
viability at 10 µM (V79 [6]): < 0.001%
viability at 1 µM (V79 [28]): 98.3%
viability at 1 µM (V79 [29]): 27.4%
viability at 1 µM (V79 [30]): 102%

COC12C(COC(N)=O)C3=C(C(O)=C(C)C(=N)C3=O)N1CC1C2N1C(=O)OCc1ccc([N+](=O)[O-])cc1 (stereo unspecified)
Prodrug reduction (V79 [25]): 0%
Prodrug reduction (V79 [26]): 91%
viability at 1 µM (V79 [28]): 76.7%
viability at 1 µM (V79 [29]): 25.4%
Prodrug reduction (V79 [31]): 0%
viability at 1 µM (V79 [30]): 70.8%

Cc1c2oc3c(C)ccc(C(=O)N[C@@H]4C(=O)N[C@H](C(C)C)C(=O)N5CCC[C@H]5C(=O)N(C)CC(=O)N(C)[C@@H](C(C)C)C(=O)O[C@@H]4C)c3nc-2c(C(=O)N[C@@H]2C(=O)N[C@H](C(C)C)C(=O)N3CCC[C@H]3C(=O)N(C)CC(=O)N(C)[C@@H](C(C)C)C(=O)O[C@@H]2C)c(N)c1=O (stereo in doubt) [DACTINOMYCIN]
Weight (Mus musculus [32]): 101.6%
Weight (Mus musculus [33]): 98.6%
Weight (Mus musculus [34]): 103%
Weight (Mus musculus [35]): 95%
